In article PMC8724840 (Biomolecules & Therapeutics, 2021):
Like-named read-outs stand apart in the source and are kept apart here.

Assays:
human GPR43 [1] = target: T1, human GPR43 (Homo sapiens, UniProt O15552); assay: GloSensor cAMP assay in HEK293-hGPR43 cells; assay type: cell-based
T1 sequence (O15552 1-330): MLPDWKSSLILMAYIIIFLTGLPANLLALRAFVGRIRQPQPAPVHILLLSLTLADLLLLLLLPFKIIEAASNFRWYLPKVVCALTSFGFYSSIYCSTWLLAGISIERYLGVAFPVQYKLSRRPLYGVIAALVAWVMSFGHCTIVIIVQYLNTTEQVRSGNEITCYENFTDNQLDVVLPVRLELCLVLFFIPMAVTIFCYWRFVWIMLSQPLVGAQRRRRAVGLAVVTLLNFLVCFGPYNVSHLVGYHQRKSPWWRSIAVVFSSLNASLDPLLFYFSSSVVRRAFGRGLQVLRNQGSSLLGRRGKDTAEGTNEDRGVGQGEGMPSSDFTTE
How it was run: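 pGloSensor-22F was transfected into cumate-inducible HEK293-hGPR43 cells, which were re-plated 24 h later for 16 h. Cells were equilibrated 2 h at 20°C in CO2-independent medium with 2% GloSensor cAMP reagent, then pre-read. Compound was added for 5 min, then 1 μM forskolin for 15 min, followed by a luminescence post-read. Signal is post/pre-read, normalised to 0.2% DMSO. Single-point acetate/propionate 10 mM, other agonists 10 μM. Triplicate.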

human GPR43 [2] = target: T1, human GPR43; assay: Ca2+ flux assay in HEK293-hGPR43 cells; assay type: cell-based
How it was run: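 HEK293 cells with cumate-inducible human GPR43, kept in DMEM/10% FBS/GlutaMAX/Pen-Strep/2 μg/mL puromycin at 37°C, 5% CO2. Seeded overnight, then loaded 2 h with Calcium 6 dye plus 2.5 mM probenecid. Fluorescence read (ex 485/em 525 nm) every 2.1 s for 50 s. Cells serum-starved. Run in duplicate or triplicate; mean ± SEM.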

GPR43 and β-arrestin 2 = target: T2, GPR43 and β-arrestin 2 (Homo sapiens, UniProt O15552); assay: Nano-Glo live cell assay of interaction between GPR43 and β-arrestin 2; assay type: cell-based; conditions: for change of potency / slope in β-arrestin-2 NanoBiT assay on addition of acetate: co-treatment with fixed concentrations of acetate
T2 sequence (O15552 1-330): T1 sequence (O15552 1-330)

[3] = test system: NF-κB activity induced by TNF-α in GPR43-expressing cells; assay: NF-κB luciferase reporter assay in HEK293-hGPR43 cells; assay type: cell-based, human
How it was run: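 For the NF-κB reporter readout, HEK293-hGPR43 cells were transfected with an NF-κB-RE luciferase reporter (pGL4.32), incubated 24 h at 37°C, 5% CO2, and plated overnight. Compound pretreatment lasted 20 min, then 10 ng/mL human TNF-α was added for 6 h at 37°C. Luminescence was read 15 min after adding One-Glo reagent. Duplicate or triplicate.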

GPR41 = target: T3, GPR41 (Homo sapiens, UniProt O14843); assay: cAMP assay in GPR41-expressing HEK293 cells; assay type: cell-based
T3 sequence (O14843 1-346): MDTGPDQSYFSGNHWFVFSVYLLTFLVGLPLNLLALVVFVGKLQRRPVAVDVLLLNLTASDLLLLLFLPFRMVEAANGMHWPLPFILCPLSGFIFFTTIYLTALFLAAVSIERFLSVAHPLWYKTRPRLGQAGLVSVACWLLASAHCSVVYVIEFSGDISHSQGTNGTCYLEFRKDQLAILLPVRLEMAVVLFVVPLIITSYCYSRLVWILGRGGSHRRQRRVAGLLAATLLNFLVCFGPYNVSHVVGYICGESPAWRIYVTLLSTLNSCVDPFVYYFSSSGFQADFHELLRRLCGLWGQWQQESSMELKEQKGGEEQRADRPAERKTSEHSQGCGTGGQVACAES

DSS-induced colitis = DSS-induced colitis mouse model; assay type: in vivo, mouse (female C57BL/6); conditions: 30 mg/kg p.o. daily, 2% DSS
How it was run: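 Female C57BL/6 mice, 5 weeks old, SPF, acclimated 1 week, given 2% DSS (36–50 kDa) in drinking water ad libitum, renewed every 3 days. Compound 30 mg/kg p.o. daily. Scored daily: weight loss 0–4, stool 0–3, hemoccult bleeding 0–3. DAI is their sum. Day 8: colon length measured. PFA-fixed paraffin swiss-rolls stained for MPO by IHC (ABC, hematoxylin). n=5 control, 10 others.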

Solubility in DMSO = assay type: physicochemical; conditions: at a concentration of 20 mM
[4] = Homo sapiens, 6 h, read-out: EC50 NF-κB

Row | Compound | cAMP level in GPR43-expressing cells (human GPR43 [1]; 10 mM) | cAMP level in GPR41-expressing cells (GPR41; 10 mM) | cAMP level in GPR41-expressing cells (GPR41; 10 μM) | EC50 (human GPR43 [1]) | cAMP level in GPR43-expressing cells (human GPR43 [1]; 10 μM) | EC50 (human GPR43 [2]) | EC50 (GPR43 and β-arrestin 2) | agonist type in the β-arrestin assay (maximum efficacy vs acetate and PAAT) (GPR43 and β-arrestin 2) | change of potency / slope in β-arrestin-2 NanoBiT assay on addition of acetate (GPR43 and β-arrestin 2) | EC50 [3, 4] | solubility in dimethyl sulfoxide (DMSO) (Solubility in DMSO) | level of myeloperoxidase (MPO) staining in colon (DSS-induced colitis; day 8) | other results
1 | CC(=O)[O-].[Na+] [Acetate, sodium acetate, reference compound] | decrease | decrease | – | – | – | – | – | – | – | – | – | – | EC50 (human GPR43 [1]; read-out: EC50 cAMP, HEK293-hGPR43, forskolin 1 μM): 301 µM; EC50 (human GPR43 [1]; read-out: EC50 in the cAMP assay, HEK293-hGPR43): 300 µM; EC50 (human GPR43 [2]; read-out: EC50 Ca^2+, HEK293-hGPR43): 57.7 µM; EC50 (GPR43 and β-arrestin 2; read-out: EC50 β-Arrestin 2, GPR43-SmBit / LgBit-βarr2, 25 min): 1440 µM; efficacy of inhibition of NF-κB luciferase reporter activity ([3]; 10 ng/mL TNF-α): half the efficacy; EC50 ([3]; read-out: EC50 NF-κB, 10 ng/mL TNF-α, 6 h): 77.4 µM
2 | CC1=C(C(=O)Nc2cc(Cl)ccc2Cl)C(c2ccco2)C2=C(CCCC2=O)N1 (stereo not shown) [AR420626] | – | – | exerted activity | – | – | – | – | – | – | – | – | – | –

Now from value to compound, other results behind:

Row | cAMP level in GPR43-expressing cells (human GPR43 [1]; 10 mM) | cAMP level in GPR41-expressing cells (GPR41; 10 mM) | cAMP level in GPR41-expressing cells (GPR41; 10 μM) | EC50 (human GPR43 [1]) | cAMP level in GPR43-expressing cells (human GPR43 [1]; 10 μM) | EC50 (human GPR43 [2]) | EC50 (GPR43 and β-arrestin 2) | agonist type in the β-arrestin assay (maximum efficacy vs acetate and PAAT) (GPR43 and β-arrestin 2) | change of potency / slope in β-arrestin-2 NanoBiT assay on addition of acetate (GPR43 and β-arrestin 2) | EC50 [3, 4] | solubility in dimethyl sulfoxide (DMSO) (Solubility in DMSO) | Compound | level of myeloperoxidase (MPO) staining in colon (DSS-induced colitis; day 8) | other results
3 | decrease | decrease | – | – | – | – | – | – | – | – | – | CCC(=O)O [propionate, reference compound] | – | –
4 | – | – | no effects | 0.016 µM | significantly suppressed | 0.019 µM | 0.018 µM | partial agonists | stiffer slopes | 0.019 µM | completely soluble | Cc1nc(N2C[C@@H](C)O[C@@H](C)C2)c2[nH]c(N)c(S(=O)(=O)c3ccccc3F)c2n1 [Compound 187, 4-[(2R,6S)-2,6-dimethylmorpholin-4-yl]-7-(2-fluorobenzenesulfonyl)-2-methyl-5H-pyrrolo[3,2-d]pyrimidin-6-amine] | reduced | potency and efficacy in the calcium assay (human GPR43 [2]; HEK293-hGPR43): highest potency and efficacy
5 | – | – | no effects | 18.7 µM | significantly suppressed | 2.41 µM | 1.61 µM | partial agonists | stiffer slopes | 3.41 µM | completely soluble | Cc1nc(N2CCCC(C)C2)c2[nH]c(N)c(S(=O)(=O)c3ccccc3)c2n1 (stereo not shown) [Compound 110, 2-methyl-4-(3-methylpiperidin-1-yl)-7-(phenylsulfonyl)-5H-pyrrolo[3,2-d]pyrimidine-6-amine] | reduced | potency in the cAMP assay (human GPR43 [1]; HEK293-hGPR43): micromolar potency; EC50 ([3]; Homo sapiens, read-out: EC50 NF-κB luciferase reporter): 3.4 µM; colon length (DSS-induced colitis; day 8): significantly restored; daily activity index (DAI) (DSS-induced colitis; vs vehicle-treated mice): decrease; stool consistency score (DSS-induced colitis; vs vehicle-treated mice): decrease
